Test results published in ChEMBL document CHEMBL3877243, “Synthesis and biological evaluation of novel pentacyclic triterpene α-cyclodextrin conjugates as HCV entry inhibitors” (Eur J Med Chem, 2016).
Converted amounts (≈) assume the structure as drawn. The source made the active and inactive calls. The calls are words filed in the database; no cut-off is given here.

Assays:
[1] = Aqueous solubility of the compound by HPLC method; type: physicochemical; conditions: buffer
[2] = tested on: Hepatitis C virus; test: Antiviral activity against HCV pseudoparticle harboring HCV envelope protein E1 and E2 and HIV proviral DNA assessed as inhibition of pseudoparticle entry into human Huh7 cells at 5 uM measured after 3 days by luciferase reporter gene assay relative to control; type: functional, Hepacivirus hominis; conditions: Huh-7, 72 h
Procedure, shortened: (§1)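 Huh-7 cells (5 × 10³/well) seeded 24 h, then infected with HCVpp or VSVGpp (HIV pNL4-3 luciferase backbone with HCV E1E2 or VSV G, made in 293T cells) with compound in 1% DMSO at 37 °C. Luciferase read 3 days post-infection. % inhibition = 100 − background-subtracted signal as % of DMSO wells. Duplicates, ≥3 repeats.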

[3] = Cytotoxicity against MDCK cells measured after 48 hrs by alamar blue assay; type: toxicity, cell-based, Canis lupus familiaris; conditions: dog
Procedure, shortened: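 MDCK cells were seeded at 1 × 10⁴ per well and allowed to adhere for 16 h at 37 °C in 5% CO₂. Compounds were added at 0.1, 1, 10 and 100, in triplicate, against 1% DMSO controls, for 48 h. AlamarBlue was then added for 2 h and fluorescence read (ex 530, em 590 nm). Percent viability gave CC50.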

[4] = tested on: Hepatitis C virus; test: (§2) Antiviral activity against HCV pseudoparticle harboring HCV envelope protein E1, E2 and HIV proviral DNA infected in HuH7 cells assessed as reduction in viral infection at 10 uM incubated with virus and compound for 3 hrs by luciferase reporter gene assay; type: functional, Hepacivirus hominis; conditions: Huh-7, 3 h
Procedure, shortened: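 Pre-binding format: Huh-7 cells incubated with compound plus HCVpp at 4 °C for 3 h to allow virus binding. Readout is a luciferase pseudovirus-entry signal, normalised to 0.5% DMSO (final). An anti-CD81 antibody served as positive control.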

[5] = tested on: Hepatitis C virus; test: Antiviral activity against HCV pseudoparticle harboring HCV envelope protein E1 and E2 and HIV proviral DNA assessed as inhibition of pseudoparticle entry into human Huh7 cells measured after 3 days by luciferase reporter gene assay; type: functional, cell-based, Hepacivirus hominis; conditions: Huh-7, 72 h
Procedure, shortened: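 Huh-7 cells infected with HCVpp with compound at six concentrations spanning the nanomolar range upward, 37 °C. Luciferase read 3 days post-infection, normalised to DMSO-only wells minus uninfected background. Each concentration in triplicate. IC50 is the mean of at least three independent determinations.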

[6] = tested on: Hepatitis C virus; test: as §2, with “preincubated viral particle” for “incubated”, “cells” for “virus and compound”, “3 hrs followed by test compound addition measured after 72” for “3”; type: functional, Hepacivirus hominis; conditions: Huh-7
Procedure, shortened: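 Post-binding format: Huh-7 cells incubated with HCVpp at 4 °C for 3 h, then washed thoroughly to remove unbound virus. Cells were then exposed to compound at 37 °C for 72 h. Luciferase readout, normalised to 0.5% DMSO (final).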

[7] = tested on: Hepatitis C virus; test: as §2, with “preincubated cells” for “incubated”, “test” for “virus and”, “3 hrs followed by viral infection measured after 72” for “3”; type: functional, Hepacivirus hominis; conditions: Huh-7
Procedure, shortened: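 Pre-treatment format: Huh-7 cells incubated 3 h at 37 °C with compound in DMEM/10% FBS, then washed to remove unbound compound. Cells were then infected with HCVpp at 37 °C for 72 h. Luciferase readout, normalised to 0.5% DMSO (final).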

[8] = tested on: Hepatitis C virus; test: Antiviral activity against HCV pseudoparticle harboring HCV envelope protein E1, E2 and HIV proviral DNA infected in HuH7 cells assessed as reduction in viral infection at 10 uM pretreated with virus for 6 hrs followed by compound addition measured after 72 hrs by luciferase reporter gene assay; type: functional, Hepacivirus hominis; conditions: Huh-7
Procedure, shortened: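 Post-entry format: Huh-7 cells incubated with HCVpp at 37 °C for 6 h to allow entry but not reverse transcription, then washed. Compound added at 37 °C for a further 72 h. Luciferase readout, normalised to 0.5% DMSO (final).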

[9] = Selectivity index, ratio of CC50 for MDCK cells to IC50 for HCV pseudoparticle expressing envelope protein E1 and E2 to; type: functional
Procedure, shortened: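 SI = MDCK CC50 / HCVpp IC50. The IC50 came from HIV pNL4-3 luciferase pseudoparticles carrying HCV E1E2, made in 293T cells. Huh-7 cells (5 × 10³ per well, seeded 24 h earlier) were infected with compound present at 37 °C, and luciferase was read 3 days later. Inhibition was normalised to DMSO wells minus uninfected background. IC50 values are means of at least three independent determinations.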

[10] = tested on: Vesicular stomatitis virus; test: Antiviral activity against VSV pseudoparticle harboring VSV G protein and HIV proviral DNA assessed as inhibition of pseudoparticle entry into human Huh7 cells measured after 3 days by luciferase reporter gene assay; type: functional, cell-based; conditions: Huh-7; procedure, shortened: as §1
[11] = Aqueous solubility of the compound at 100 ug/ml incubated for 1 hr; type: physicochemical; conditions: buffer
[12] = Aqueous solubility of the compound at room temperature measured per 100 ml of solution; type: physicochemical; conditions: buffer

Work on CC1(C)CC[C@]2(C(=O)O)CC[C@]3(C)C(=CC[C@@H]4[C@@]5(C)CC[C@H](O)C(C)(C)[C@@H]5CC[C@]43C)[C@@H]2C1 [OLEANOLIC_ACID] yielded a solubility [1] of 0.05 µg/mL (≈ 0.109 µM).

For CC1(C)CC[C@]2(C(=O)NCc3cn(C[C@H]4O[C@@H]5O[C@H]6[C@H](O)[C@@H](O)[C@@H](O[C@H]7[C@H](O)[C@@H](O)[C@@H](O[C@H]8[C@H](O)[C@@H](O)[C@@H](O[C@H]9[C@H](O)[C@@H](O)[C@@H](O[C@H]%10[C@H](O)[C@@H](O)[C@@H](O[C@H]4[C@H](O)[C@H]5O)O[C@@H]%10CO)O[C@@H]9CO)O[C@@H]8CO)O[C@@H]7CO)O[C@@H]6CO)nn3)[C@H](O)C[C@]3(C)C(=CC[C@@H]4[C@@]5(C)CC[C@H](O)C(C)(C)[C@@H]5CC[C@]43C)[C@H]2C1, the inhibition at 5 µM [2] was 95%, the CC50 at 48 h [3] was > 100 µM and the inhibition at 10 µM [4] was 10 to 30%. The IC50 [5] was 0.25 µM, the inhibition at 10 µM [6] was > 90% and the inhibition at 10 µM [7] was 10 to 30%. For the same compound, the inhibition at 10 µM [8] was 10 to 30% and the “Ratio CC50/IC50” value [9] was >400.

For CC1(C)CC[C@]2(C(=O)O)[C@H](O)C[C@]3(C)C(=CC[C@@H]4[C@@]5(C)CC[C@H](O)C(C)(C)[C@@H]5CC[C@]43C)[C@@H]2C1, the CC50 at 48 h [3] was 15.4 µM and the “Ratio CC50/IC50” value [9] was 11.

With C=C(C)[C@@H]1CC[C@]2(C(=O)NCc3cn(C[C@H]4O[C@@H]5O[C@H]6[C@H](OC(C)=O)[C@@H](OC(C)=O)[C@@H](O[C@H]7[C@H](OC(C)=O)[C@@H](OC(C)=O)[C@@H](O[C@H]8[C@H](OC(C)=O)[C@@H](OC(C)=O)[C@@H](O[C@H]9[C@H](OC(C)=O)[C@@H](OC(C)=O)[C@@H](O[C@H]%10[C@H](OC(C)=O)[C@@H](OC(C)=O)[C@@H](O[C@H]4[C@H](OC(C)=O)[C@H]5OC(C)=O)O[C@@H]%10COC(C)=O)O[C@@H]9COC(C)=O)O[C@@H]8COC(C)=O)O[C@@H]7COC(C)=O)O[C@@H]6COC(C)=O)nn3)CC[C@]3(C)[C@H](CC[C@@H]4[C@@]5(C)CC[C@H](O)C(C)(C)[C@@H]5CC[C@]43C)[C@@H]12 the inhibition at 5 µM [2] was 60% and the inhibition [10] was “Active”.

C=C(C)[C@@H]1CC[C@]2(C(=O)O)CC[C@]3(C)[C@H](CC[C@@H]4[C@@]5(C)CC[C@H](O)C(C)(C)[C@@H]5CC[C@]43C)[C@@H]12 [BETULINIC ACID] gave a solubility at 1 h [11] of 0.02 µg/mL (≈ 0.0438 µM).

In the case of C=C(C)[C@@H]1CC[C@]2(C(=O)NCc3cn(C[C@H]4O[C@@H]5O[C@H]6[C@H](O)[C@@H](O)[C@@H](O[C@H]7[C@H](O)[C@@H](O)[C@@H](O[C@H]8[C@H](O)[C@@H](O)[C@@H](O[C@H]9[C@H](O)[C@@H](O)[C@@H](O[C@H]%10[C@H](O)[C@@H](O)[C@@H](O[C@H]4[C@H](O)[C@H]5O)O[C@@H]%10CO)O[C@@H]9CO)O[C@@H]8CO)O[C@@H]7CO)O[C@@H]6CO)nn3)CC[C@]3(C)[C@H](CC[C@@H]4[C@@]5(C)CC[C@H](O)C(C)(C)[C@@H]5CC[C@]43C)[C@@H]12, the inhibition at 5 µM [2] is reported as 60% and the inhibition [10] is reported as “Active”.

In the case of OC[C@H]1O[C@@H]2O[C@H]3[C@H](O)[C@@H](O)[C@@H](O[C@H]4[C@H](O)[C@@H](O)[C@@H](O[C@H]5[C@H](O)[C@@H](O)[C@@H](O[C@H]6[C@H](O)[C@@H](O)[C@@H](O[C@H]7[C@H](O)[C@@H](O)[C@@H](O[C@H]1[C@H](O)[C@H]2O)O[C@@H]7CO)O[C@@H]6CO)O[C@@H]5CO)O[C@@H]4CO)O[C@@H]3CO [ALFADEX], the solubility [12] is reported as 14.5 g.

With CC(=O)OC[C@H]1O[C@@H]2O[C@H]3[C@H](OC(C)=O)[C@@H](OC(C)=O)[C@@H](O[C@H]4[C@H](OC(C)=O)[C@@H](OC(C)=O)[C@@H](O[C@H]5[C@H](OC(C)=O)[C@@H](OC(C)=O)[C@@H](O[C@H]6[C@H](OC(C)=O)[C@@H](OC(C)=O)[C@@H](O[C@H]7[C@H](OC(C)=O)[C@@H](OC(C)=O)[C@@H](O[C@H]1[C@H](OC(C)=O)[C@H]2OC(C)=O)O[C@@H]7COC(C)=O)O[C@@H]6COC(C)=O)O[C@@H]5Cn1cc(CNC(=O)[C@]25CCC(C)(C)C[C@@H]2C2=CC[C@@H]6[C@@]7(C)CC[C@H](O)C(C)(C)[C@@H]7CC[C@@]6(C)[C@]2(C)C[C@H]5O)nn1)O[C@@H]4COC(C)=O)O[C@@H]3COC(C)=O the inhibition at 5 µM [2] was 80%, the CC50 at 48 h [3] was > 100 µM and the inhibition at 10 µM [4] was 10 to 30%. The IC50 [5] was 1.18 µM, the inhibition at 10 µM [6] was > 90% and the inhibition at 10 µM [7] was 10 to 30%. The inhibition at 10 µM [8] was 10 to 30% and the “Ratio CC50/IC50” value [9] was >85.
